Experiments:
[1] = target: Amyloid-beta precursor protein (Homo sapiens) (UniProt P05067); experiment: Inhibition of amyloid beta-40 aggregation (unknown origin) assessed as fibril width at 300 uM for 7 days at pH 7.4 by transmission electron microscopy (reference value: 12.3 +/- 1.2 nanometer)
Outline: (§1)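 Aβ40 (60 µM in control) was incubated quiescently with the compound at compound:Aβ40 molar ratios of 1:5, 1:1 and 5:1, pH 7.4, 37 °C, for 7 days. Fibril width and length were then measured from transmission electron microscopy images.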

[2] = target: Amyloid-beta precursor protein (Homo sapiens) (UniProt P05067); experiment: Inhibition of amyloid beta-40 aggregation (unknown origin) assessed as extension of lag phase of Abeta40 aggregation by ThT fluorescence assay
Outline: (§2)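 Monomer-rich Aβ40 (35 µM, supernatant after NaOH dissolution, sonication and ultracentrifugation) was incubated with 10 nM–100 µM compound in 20 mM phosphate buffer pH 7.4 (I 0.15 M), with 20 µM ThT and 0.007% NaN3, quiescent at 37 °C. Fluorescence (ex 440, em 480 nm) was read every 5 min. Lag time came from an empirical sigmoidal nonlinear-regression fit; mean ± SE of four independent experiments.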

[3] = target: Amyloid-beta precursor protein (Homo sapiens) (UniProt P05067); experiment: Inhibition of amyloid beta-40 aggregation (unknown origin) assessed as beta-sheet at 150 uM after 72 hrs by CD spectra analysis (reference value: 1 to 3%); parameters: scale not given: the % may be the effect or the level left
[4] = target: Amyloid-beta precursor protein (Homo sapiens) (UniProt P05067); experiment: Inhibition of amyloid beta-40 aggregation (unknown origin) assessed as unordered at 6 uM after 72 hrs by CD spectra analysis (reference value: 84 to 87%); parameters: scale not given: the % may be the effect or the level left
[5] = target: Amyloid-beta precursor protein (Homo sapiens) (UniProt P05067); experiment: Inhibition of amyloid beta-40 aggregation (unknown origin) assessed as alpha-helix at 30 uM after 72 hrs by CD spectra analysis (reference value: 11 to 15%); parameters: scale not given: the % may be the effect or the level left
[6] = target: Amyloid-beta precursor protein (Homo sapiens) (UniProt P05067); experiment: Inhibition of amyloid beta-40 aggregation (unknown origin) assessed as unordered at 150 uM after 72 hrs by CD spectra analysis (reference value: 84 to 87%); parameters: scale not given: the % may be the effect or the level left
[7] = target: Amyloid-beta precursor protein (Homo sapiens) (UniProt P05067); experiment: Inhibition of amyloid beta-40 aggregation (unknown origin) assessed as beta-turns at 150 uM after 72 hrs by CD spectra analysis (reference value: 0%); parameters: scale not given: the % may be the effect or the level left
[8] = target: Amyloid-beta precursor protein (Homo sapiens) (UniProt P05067); experiment: Inhibition of amyloid beta-40 aggregation (unknown origin) assessed as alpha-helix at 150 uM after 72 hrs by CD spectra analysis (reference value: 11 to 15%); parameters: scale not given: the % may be the effect or the level left
[9] = Neuroprotective activity in C57BL/6 mouse primary cortical neurons assessed as reduction in amyloid beta-40-induced cell death at 40 uM pre-incubated with amyloid beta-40 for 6 hrs and measured after 48 hrs by trypan blue dye exclusion assay; type: functional, Cerebral cortex neuron; parameters: scale not given: the % may be the effect or the level left
Outline: (§3)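 Aβ40 (40 µM) was preincubated with or without compound for 6 h at 37 °C, at molar ratios 1:1 and 2.5:1 (compound:Aβ40). It was then added to 7–9-day-old primary cortical neurons cultured from 6 pregnant C57BL/6 mice. After 48 h, cells were stained with trypan blue and live and dead cells were counted. Values are mean + SE.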

[10] = Neuroprotective activity in C57BL/6 mouse primary cortical neurons assessed as reduction in amyloid beta-40-induced cell death at 100 uM pre-incubated with amyloid beta-40 for 6 hrs and measured after 48 hrs by trypan blue dye exclusion assay; type: functional, Cerebral cortex neuron; parameters: scale not given: the % may be the effect or the level left; outline: as §3
[11] = Toxicity in C57BL/6 mouse primary cortical neurons assessed as reduction in cell viability at 40 to 100 uM after 48 hrs by trypan blue dye exclusion assay; type: cell-based; conditions: cerebral cortex neuron
[12] = target: Amyloid-beta precursor protein (Homo sapiens) (UniProt P05067); experiment: Inhibition of amyloid beta-40 aggregation (unknown origin) assessed as beta-turns at 6 uM after 72 hrs by CD spectra analysis (reference value: 0%); parameters: scale not given: the % may be the effect or the level left
[13] = target: Amyloid-beta precursor protein (Homo sapiens) (UniProt P05067); experiment: Inhibition of amyloid beta-40 aggregation (unknown origin) assessed as fibril length at 300 uM for 7 days at pH 7.4 by transmission electron microscopy (reference value: > 2 micrometer); outline: as §1
[14] = target: Amyloid-beta precursor protein (Homo sapiens) (UniProt P05067); experiment: Inhibition of amyloid beta-40 aggregation (unknown origin) assessed as alpha-helix at 6 uM after 72 hrs by CD spectra analysis (reference value: 11 to 15%); parameters: scale not given: the % may be the effect or the level left
[15] = target: Amyloid-beta precursor protein (Homo sapiens) (UniProt P05067); experiment: Inhibition of amyloid beta-40 aggregation (unknown origin) assessed as beta-sheet at 6 uM after 72 hrs by CD spectra analysis (reference value: 1 to 3%); parameters: scale not given: the % may be the effect or the level left
[16] = target: Amyloid-beta precursor protein (Homo sapiens) (UniProt P05067); experiment: Inhibition of amyloid beta-40 aggregation (unknown origin) assessed as unordered at 30 uM after 72 hrs by CD spectra analysis (reference value: 84 to 87%); parameters: scale not given: the % may be the effect or the level left
[17] = target: Amyloid-beta precursor protein (Homo sapiens) (UniProt P05067); experiment: Inhibition of amyloid beta-40 aggregation (unknown origin) assessed as beta-turns at 30 uM after 72 hrs by CD spectra analysis (reference value: 0%); parameters: scale not given: the % may be the effect or the level left
[18] = target: Amyloid-beta precursor protein (Homo sapiens) (UniProt P05067); experiment: Inhibition of amyloid beta-40 aggregation (unknown origin) assessed as extension of lag phase of Abeta40 aggregation at 100 uM by ThT fluorescence assay; parameters: scale not given: the % may be the effect or the level left; outline: as §2
[19] = target: Amyloid-beta precursor protein (Homo sapiens) (UniProt P05067); experiment: Inhibition of amyloid beta-40 aggregation (unknown origin) assessed as beta-sheet at 30 uM after 72 hrs by CD spectra analysis (reference value: 1 to 3%); parameters: scale not given: the % may be the effect or the level left
[20] = Toxicity in C57BL/6 mouse primary cortical neurons assessed as reduction in cell viability at 240 to 600 uM after 48 hrs by trypan blue dye exclusion assay; type: cell-based; conditions: cerebral cortex neuron
[21] = target: Amyloid-beta precursor protein (Homo sapiens) (UniProt P05067); experiment: Inhibition of amyloid beta-40 aggregation (unknown origin) assessed as beta-turns at 900 uM after 72 hrs by CD spectra analysis (reference value: 0%); parameters: scale not given: the % may be the effect or the level left
Outline: (§4)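 Low-molecular-weight Aβ40 was prepared by dissolving the peptide in dilute aqueous NaOH (pH 10.5–12) and diluting in phosphate buffer (pH 7.4). It was sonicated for 60 s and ultracentrifuged at 80,000 rpm for 90 min at 4 °C, and the supernatant was used. Compound and Aβ40 were incubated quiescently at pH 7.4 and 37 °C at molar ratios 1:5, 1:1 and 5:1. Secondary-structure fractions were read from CD spectra after 72 h.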

[22] = target: Amyloid-beta precursor protein (Homo sapiens) (UniProt P05067); experiment: Inhibition of amyloid beta-40 aggregation (unknown origin) assessed as beta-sheet at 36 uM after 72 hrs by CD spectra analysis (reference value: 2 to 3%); parameters: scale not given: the % may be the effect or the level left; outline: as §4
[23] = target: Amyloid-beta precursor protein (Homo sapiens) (UniProt P05067); experiment: Inhibition of amyloid beta-40 aggregation (unknown origin) assessed as unordered at 900 uM after 72 hrs by CD spectra analysis (reference value: 82 to 85%); parameters: scale not given: the % may be the effect or the level left; outline: as §4
[24] = target: Amyloid-beta precursor protein (Homo sapiens) (UniProt P05067); experiment: Inhibition of amyloid beta-40 aggregation (unknown origin) assessed as alpha-helix at 36 uM after 72 hrs by CD spectra analysis (reference value: 11 to 15%); parameters: scale not given: the % may be the effect or the level left; outline: as §4
[25] = target: Amyloid-beta precursor protein (Homo sapiens) (UniProt P05067); experiment: Inhibition of amyloid beta-40 aggregation (unknown origin) assessed as beta-sheet at 180 uM after 72 hrs by CD spectra analysis (reference value: 2 to 3%); parameters: scale not given: the % may be the effect or the level left; outline: as §4
[26] = target: Amyloid-beta precursor protein (Homo sapiens) (UniProt P05067); experiment: Inhibition of amyloid beta-40 aggregation (unknown origin) assessed as beta-turns at 180 uM after 72 hrs by CD spectra analysis (reference value: 0%); parameters: scale not given: the % may be the effect or the level left; outline: as §4
[27] = target: Amyloid-beta precursor protein (Homo sapiens) (UniProt P05067); experiment: Inhibition of amyloid beta-40 aggregation (unknown origin) assessed as unordered at 36 uM after 72 hrs by CD spectra analysis (reference value: 82 to 85%); parameters: scale not given: the % may be the effect or the level left; outline: as §4
[28] = Neuroprotective activity in C57BL/6 mouse primary cortical neurons assessed as reduction in amyloid beta-40-induced cell death at 600 uM pre-incubated with amyloid beta-40 for 6 hrs and measured after 48 hrs by trypan blue dye exclusion assay; type: functional, Cerebral cortex neuron; parameters: scale not given: the % may be the effect or the level left
[29] = target: Amyloid-beta precursor protein (Homo sapiens) (UniProt P05067); experiment: Inhibition of amyloid beta-40 aggregation (unknown origin) assessed as fibril width at 1800 uM for 7 days at pH 7.4 by transmission electron microscopy (reference value: 12.3 +/- 1.2 nanometer)
[30] = target: Amyloid-beta precursor protein (Homo sapiens) (UniProt P05067); experiment: Inhibition of amyloid beta-40 aggregation (unknown origin) assessed as alpha-helix at 180 uM after 72 hrs by CD spectra analysis (reference value: 11 to 15%); parameters: scale not given: the % may be the effect or the level left; outline: as §4
[31] = target: Amyloid-beta precursor protein (Homo sapiens) (UniProt P05067); experiment: Inhibition of amyloid beta-40 aggregation (unknown origin) assessed as alpha-helix at 900 uM after 72 hrs by CD spectra analysis (reference value: 11 to 15%); parameters: scale not given: the % may be the effect or the level left; outline: as §4
[32] = target: Amyloid-beta precursor protein (Homo sapiens) (UniProt P05067); experiment: Inhibition of amyloid beta-40 aggregation (unknown origin) assessed as beta-turns at 36 uM after 72 hrs by CD spectra analysis (reference value: 0%); parameters: scale not given: the % may be the effect or the level left; outline: as §4
[33] = target: Amyloid-beta precursor protein (Homo sapiens) (UniProt P05067); experiment: Inhibition of amyloid beta-40 aggregation (unknown origin) assessed as unordered at 180 uM after 72 hrs by CD spectra analysis (reference value: 82 to 85%); parameters: scale not given: the % may be the effect or the level left; outline: as §4
[34] = target: Amyloid-beta precursor protein (Homo sapiens) (UniProt P05067); experiment: Inhibition of amyloid beta-40 aggregation (unknown origin) assessed as beta-sheet at 900 uM after 72 hrs by CD spectra analysis (reference value: 2 to 3%); parameters: scale not given: the % may be the effect or the level left; outline: as §4
[35] = Neuroprotective activity in C57BL/6 mouse primary cortical neurons assessed as reduction in amyloid beta-40-induced cell death at 240 uM pre-incubated with amyloid beta-40 for 6 hrs and measured after 48 hrs by trypan blue dye exclusion assay; type: functional, Cerebral cortex neuron; parameters: scale not given: the % may be the effect or the level left

Sequence of Amyloid-beta precursor protein (Homo sapiens) (P05067 whole entry): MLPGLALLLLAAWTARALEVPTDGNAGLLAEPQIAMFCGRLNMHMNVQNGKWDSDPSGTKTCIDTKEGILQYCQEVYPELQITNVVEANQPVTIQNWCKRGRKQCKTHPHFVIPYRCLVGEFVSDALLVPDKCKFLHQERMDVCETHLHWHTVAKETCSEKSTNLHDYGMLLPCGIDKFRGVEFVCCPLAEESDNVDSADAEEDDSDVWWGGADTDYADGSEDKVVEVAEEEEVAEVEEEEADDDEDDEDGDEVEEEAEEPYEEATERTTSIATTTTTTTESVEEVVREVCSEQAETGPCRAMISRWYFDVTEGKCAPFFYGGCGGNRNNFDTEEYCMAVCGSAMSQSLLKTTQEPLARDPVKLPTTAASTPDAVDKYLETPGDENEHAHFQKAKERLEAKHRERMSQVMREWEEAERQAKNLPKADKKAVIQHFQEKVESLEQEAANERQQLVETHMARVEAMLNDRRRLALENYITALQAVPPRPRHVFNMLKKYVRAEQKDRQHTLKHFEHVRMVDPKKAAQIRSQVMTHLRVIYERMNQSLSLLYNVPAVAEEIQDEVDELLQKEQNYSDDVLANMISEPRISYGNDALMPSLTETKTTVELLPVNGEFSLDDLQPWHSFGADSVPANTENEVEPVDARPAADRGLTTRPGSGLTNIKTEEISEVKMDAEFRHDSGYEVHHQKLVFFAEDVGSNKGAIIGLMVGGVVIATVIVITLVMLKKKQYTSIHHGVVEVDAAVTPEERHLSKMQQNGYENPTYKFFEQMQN

## OC[C@H]1O[C@H](O[C@H]2O[C@H](Cn3cc(COCC(COCc4cn(C[C@H]5O[C@H](O[C@H]6O[C@H](CO)[C@@H](O)[C@H](O)[C@H]6O)[C@H](O)[C@@H](O)[C@@H]5O)nn4)(COCc4cn(C[C@H]5O[C@H](O[C@H]6O[C@H](CO)[C@@H](O)[C@H](O)[C@H]6O)[C@H](O)[C@@H](O)[C@@H]5O)nn4)COCC(COCc4cn(C[C@H]5O[C@H](O[C@H]6O[C@H](CO)[C@@H](O)[C@H](O)[C@H]6O)[C@H](O)[C@@H](O)[C@@H]5O)nn4)(COCc4cn(C[C@H]5O[C@H](O[C@H]6O[C@H](CO)[C@@H](O)[C@H](O)[C@H]6O)[C@H](O)[C@@H](O)[C@@H]5O)nn4)COCc4cn(C[C@H]5O[C@H](O[C@H]6O[C@H](CO)[C@@H](O)[C@H](O)[C@H]6O)[C@H](O)[C@@H](O)[C@@H]5O)nn4)nn3)[C@@H](O)[C@H](O)[C@H]2O)[C@H](O)[C@@H](O)[C@@H]1O
[1]
  Activity: 8.7 nm
[2]
  inhibition: Dose-dependent effect
[3]
  Activity: 16%
[4]
  Activity: 17%
[5]
  Activity: 20%
[6]
  Activity: 36%
[7]
  Activity: 26%
[8]
  Activity: 22%
[9]
  Activity: 45%
[10]
  Activity: 59%
[11]
  Activity: Non-toxic
[12]
  Activity: 27%
[13]
  Activity: < 2 µm
[14]
  Activity: 21%
[15]
  Activity: 35%
[16]
  Activity: 18%
[17]
  Activity: 30%
[18]
  Activity: 45%
[19]
  Activity: 32%

## OC[C@H]1O[C@H](O[C@H]2O[C@H](CO)[C@@H](O)[C@H](O)[C@H]2O)[C@H](O)[C@@H](O)[C@@H]1O [TREHALOSE]
[20]
  Activity: Non-toxic
[21]
  Activity: 29%
[22]
  Activity: 36%
[23]
  Activity: 17%
[24]
  Activity: 19%
[25]
  Activity: 36%
[26]
  Activity: 33%
[27]
  Activity: 15%
[28]
  Activity: 55%
[29]
  Activity: 11.8 nm
[30]
  Activity: 26%
[31]
  Activity: 18%
[32]
  Activity: 30%
[33]
  Activity: 5%
[34]
  Activity: 36%
[35]
  Activity: 39%

## OC[C@H]1O[C@@H](n2cc(COCC(COCc3cn([C@@H]4O[C@H](CO)[C@H](O)[C@H](O)[C@H]4O)nn3)(COCc3cn([C@@H]4O[C@H](CO)[C@H](O)[C@H](O)[C@H]4O)nn3)COCC(COCc3cn([C@@H]4O[C@H](CO)[C@H](O)[C@H](O)[C@H]4O)nn3)(COCc3cn([C@@H]4O[C@H](CO)[C@H](O)[C@H](O)[C@H]4O)nn3)COCc3cn([C@@H]4O[C@H](CO)[C@H](O)[C@H](O)[C@H]4O)nn3)nn2)[C@H](O)[C@@H](O)[C@H]1O
[2]
  inhibition: Dose-dependent effect
[18]
  Activity: 28%

Reference: ChEMBL document CHEMBL3351887, “'Click' assembly of glycoclusters and discovery of a trehalose analogue that retards Aβ40 aggregation and inhibits Aβ40-induced neurotoxicity” (Bioorg Med Chem Lett, 2014)
